Laboratory results reported in publication PMC5616077 (Toxicology Reports, 2016).
Entries after “also recorded” stand apart in the source; their conditions may differ.

What was measured:
[1] = MTT assay; format: cell-based, human; settings: human, HaCaT wild-type (WT) cells; for EC50 at 48 h: calculated EC50 (cytotoxicity, viability), HaCaT WT, MTT
[2] = test system: HaCaT WT cells; experiment: Targeted metabolomics; format: cell-based, human; settings: 48 h; for change of Gln level vs control (in words) / change of PCaa_C36:2 level vs control (in words) / C4:1 concentration / C4 concentration / C6 (C4:1-DC) concentration / C10:2 concentration / C12-DC concentration / C12:1 concentration / C18:1-OH concentration / C18:2 concentration / Gln concentration / PCaa_C32:2 concentration / PCaa_C36:2 concentration / PCae_C32:1 concentration / PCae_C34:2 concentration / PCae_C34:3 concentration / PCae_C36:2 concentration / PCae_C36:3 concentration / PCae_C38:1 concentration / PCae_C38:2 concentration / PCae_C38:3 concentration / PCae_C38:4 concentration / PCae_C40:4 concentration / PCae_C40:5 concentration / SM_C16:1 concentration / alpha-AAA concentration / change of alpha-AAA level vs control (in words) / change of carnitines (e.g. C18:2) vs control (in words): BAP 1 μM, DALP 0.01 μM; for change of Gln level vs control (in words) / change of PCaa_C36:2 level vs control (in words) / C4:1 concentration / C4 concentration / C6 (C4:1-DC) concentration / C10:2 concentration / C12-DC concentration / C12:1 concentration / C18:1-OH concentration / C18:2 concentration / Gln concentration / PCaa_C32:2 concentration / PCaa_C36:2 concentration / PCae_C32:1 concentration / PCae_C34:2 concentration / PCae_C34:3 concentration / PCae_C36:2 concentration / PCae_C36:3 concentration / PCae_C38:1 concentration / PCae_C38:2 concentration / PCae_C38:3 concentration / PCae_C38:4 concentration / PCae_C40:4 concentration / PCae_C40:5 concentration / SM_C16:1 concentration / alpha-AAA concentration: CRY 1 μM; for C4:1 concentration / C4 concentration / C6 (C4:1-DC) concentration / C10:2 concentration / C12-DC concentration / C12:1 concentration / C18:1-OH concentration / C18:2 concentration / Gln concentration / PCaa_C32:2 concentration / PCaa_C36:2 concentration / PCae_C32:1 concentration / PCae_C34:2 concentration / PCae_C34:3 concentration / PCae_C36:2 concentration / PCae_C36:3 concentration / PCae_C38:1 concentration / PCae_C38:2 concentration / PCae_C38:3 concentration / PCae_C38:4 concentration / PCae_C40:4 concentration / PCae_C40:5 concentration / SM_C16:1 concentration / alpha-AAA concentration: mean ± SD
How it was run: (§1)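 Cells in DMEM with 10% FCS were seeded at 1 × 10^5 cells/mL and exposed 24 h later for 48 h, 4 replicates; vehicle controls got 0.1% DMSO. Cells were washed with ice-cold 155 mM ammonium formate pH 7.4, pelleted, weighed and snap-frozen. Extracts went on the p180 kit with isotope-labelled standards, phenylisothiocyanate derivatisation and 5 mM ammonium acetate/methanol extraction. Read by LC–MS/MS (positive) and FIA-MS/MS (±), MRM; μM normalised to pellet weight.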

[3] = test system: HaCaT AHR-KD cells; experiment: Targeted metabolomics; format: cell-based, human; settings: 48 h
How it was run: as §1

[4] = test system: HaCaT WT cells; experiment: MTT assay; format: cell-based, human; settings: HaCaT WT, 48 h, up to 20 μM
[5] = MTT assay; format: cell-based, human; settings: human, HaCaT AHR knockdown (AHR-KD) cells
[6] = test system: HaCaT AHR-KD cells; experiment: MTT assay; format: cell-based, human; settings: HaCaT AHR-KD, 48 h, up to 20 μM
[7] = test system: CYP1A1; experiment: Real-time PCR, AHR target gene induction; format: cell-based, human; settings: for CYP1A1 mRNA induction (in words): 24 h, BAP/CRY 0.1-3.5 μM
[8] = test system: CYP1B1; experiment: Real-time PCR, AHR target gene induction; format: cell-based, human; settings: for CYP1B1 mRNA induction (in words): 24 h
[9] = test system: CYP1A1; experiment: Western blot, protein level; format: cell-based, human; settings: HaCaT WT, 24 h and 48 h
[10] = test system: CYP1B1; experiment: Western blot, protein level; format: cell-based, human; settings: HaCaT WT, 24 h and 48 h
[11] = test system: HaCaT WT cells; experiment: Enzymatic determination of glutamine; format: cell-based, human; settings: 48 h, BAP 1 μM, CRY 1 μM, DALP 0.01 μM
[12] = test system: carnitine palmitoyltransferase 1 (CPT1); settings: liver of rats upon treatment; ref [55], [56]; cited from earlier work
[13] = HaCaT cells, 2 and 8 h, up to 1 μM, data not shown

SMILES	change of Gln level vs control (in words) [2]	change of PCaa_C36:2 level vs control (in words) [2]	C4:1 concentration [2] [nmol/g pellet weight]	C4 concentration [2] [nmol/g pellet weight]	C6 (C4:1-DC) concentration [2] [nmol/g pellet weight]	C10:2 concentration [2] [nmol/g pellet weight]	C12-DC concentration [2] [nmol/g pellet weight]	C12:1 concentration [2] [nmol/g pellet weight]	C18:1-OH concentration [2] [nmol/g pellet weight]	C18:2 concentration [2] [nmol/g pellet weight]	Gln concentration [2] [nmol/g pellet weight]	PCaa_C32:2 concentration [2] [nmol/g pellet weight]	PCaa_C36:2 concentration [2] [nmol/g pellet weight]	PCae_C32:1 concentration [2] [nmol/g pellet weight]	PCae_C34:2 concentration [2] [nmol/g pellet weight]	PCae_C34:3 concentration [2] [nmol/g pellet weight]	PCae_C36:2 concentration [2] [nmol/g pellet weight]	PCae_C36:3 concentration [2] [nmol/g pellet weight]	PCae_C38:1 concentration [2] [nmol/g pellet weight]	PCae_C38:2 concentration [2] [nmol/g pellet weight]	further results
c1ccc2c(c1)cc1ccc3cccc4ccc2c1c34 [BAP, benzo[a]pyrene]	strongly lowered	increased	1.1 ± 0.1	2.5 ± 0.3	2.3 ± 0.2	1.0 ± 0.1	3.8 ± 0.2	1.2 ± 0.1	0.9 ± 0.1	1.0 ± 0.1	77.1 ± 18.2	103.6 ± 11.5	2039.2 ± 198.8	198.8 ± 17.1	238.2 ± 23.8	26.8 ± 3.1	354.1 ± 28.2	108.6 ± 10.5	29.7 ± 2.2	74.9 ± 6.3	viability at 48 h, 20 µM [1]: ~80%; PCae_C38:3 concentration [2]: 33.8 ± 3.9 nmol/g pellet weight; PCae_C38:4 concentration [2]: 69.0 ± 7.3 nmol/g pellet weight; PCae_C40:4 concentration [2]: 11.7 ± 1.5 nmol/g pellet weight; PCae_C40:5 concentration [2]: 30.0 ± 2.5 nmol/g pellet weight; SM_C16:1 concentration [2]: 35.3 ± 3.4 nmol/g pellet weight; alpha-AAA concentration [2]: 5.7 ± 1.8 nmol/g pellet weight; change of alpha-AAA level vs control (in words) [2]: strong down-regulation; change of carnitines (e.g. C18:2) vs control (in words) [2]: strong up-regulation; change of Gln level vs control (in words) ([3]; BAP 1 μM, CRY 1 μM, DALP 0.01 μM): decreased
c1ccc2c(c1)ccc1c3ccccc3ccc21 [CRY, chrysene]	weakly	increased	0.9 ± 0.2	2.3 ± 0.5	1.9 ± 0.3	0.9 ± 0.1	3.3 ± 0.6	1.0 ± 0.2	0.8 ± 0.1	0.8 ± 0.1	114.3 ± 12.8	127.8 ± 17.3	2097.1 ± 262.1	231.2 ± 36.0	275.4 ± 48.2	29.7 ± 5.0	385.0 ± 53.6	120.5 ± 17.9	29.9 ± 5.0	78.0 ± 13.3	EC50 at 48 h [1]: 3800 nM; cytotoxicity / cell viability (in words) [4]: strong cytotoxic effects; EC50 at 48 h [5]: 2000 nM; cytotoxicity / cell viability (in words) [6]: strong cytotoxic effects; CYP1A1 mRNA induction (in words) ([7]; HaCaT AHR-KD): no significant induction; CYP1A1 mRNA induction (in words) ([7]; HaCaT WT, DALP 0.01-0.03 μM): inducing both genes in WT cells but less strongly; CYP1B1 mRNA induction (in words) ([8]; HaCaT AHR-KD, CRY 0.1-3.5 μM): no significant induction; CYP1B1 mRNA induction (in words) ([8]; HaCaT WT, BAP/CRY 0.1-3.5 μM, DALP 0.01-0.03 μM): inducing both genes in WT cells but less strongly; CYP1A1 protein induction (in words) [9]: moderate induction; CYP1B1 protein induction (in words) [10]: moderate induction; SM, AC, LPC and BA concentrations vs control (in words) ([2]; 1 μM): remained completely unaffected; PCae_C38:3 concentration [2]: 34.7 ± 5.8 nmol/g pellet weight; PCae_C38:4 concentration [2]: 70.5 ± 9.1 nmol/g pellet weight; PCae_C40:4 concentration [2]: 12.8 ± 2.0 nmol/g pellet weight; PCae_C40:5 concentration [2]: 33.3 ± 4.2 nmol/g pellet weight; SM_C16:1 concentration [2]: 35.0 ± 3.8 nmol/g pellet weight; alpha-AAA concentration [2]: 14.2 ± 3.8 nmol/g pellet weight; relative Gln level, enzymatic assay (in words) [11]: could not confirm the effect
c1ccc2c(c1)cc1ccc3cccc4c5ccccc5c2c1c34 [DALP, dibenzo[a,l]pyrene]	strongly lowered	measurable but insignificant decrease	1.3 ± 0.1	2.9 ± 0.3	2.5 ± 0.2	1.1 ± 0.1	4.2 ± 0.2	1.4 ± 0.1	1.0 ± 0.0	1.1 ± 0.1	65.7 ± 23.9	81.9 ± 9.5	1417.7 ± 173.7	164.7 ± 17.4	170.7 ± 25.4	20.8 ± 3.3	235.3 ± 25.3	65.2 ± 8.9	18.7 ± 1.2	50.7 ± 5.2	EC50 at 48 h [1]: 35 nM; cytotoxicity / cell viability (in words) [4]: enhanced cytotoxicity; also recorded: very strong cytotoxicity; cytotoxicity / cell viability (in words) [6]: remained unaffected; CYP1A1 mRNA induction (in words) ([7]; HaCaT WT, DALP 0.01-0.03 μM): only weakly increased; CYP1A1 mRNA induction at earlier time-points (in words) [7, 13]: no significant induction; CYP1B1 mRNA induction at earlier time-points (in words) [8, 13]: no significant induction; CYP1A1 protein induction (in words) [9]: no induction; CYP1B1 protein induction (in words) [10]: no induction; PCae_C38:3 concentration [2]: 18.5 ± 1.8 nmol/g pellet weight; PCae_C38:4 concentration [2]: 38.1 ± 4.0 nmol/g pellet weight; PCae_C40:4 concentration [2]: 7.6 ± 0.5 nmol/g pellet weight; PCae_C40:5 concentration [2]: 16.5 ± 1.5 nmol/g pellet weight; SM_C16:1 concentration [2]: 25.5 ± 2.1 nmol/g pellet weight; alpha-AAA concentration [2]: 2.0 ± 1.1 nmol/g pellet weight; change of alpha-AAA level vs control (in words) [2]: strong down-regulation; change of carnitines (e.g. C18:2) vs control (in words) [2]: strong up-regulation; metabolite levels vs control (in words) ([3]; 0.01 μM): remained virtually unaffected; relative Gln level, enzymatic assay (in words) [11]: downregulated approximately two-fold
Clc1cc2c(cc1Cl)Oc1cc(Cl)c(Cl)cc1O2 [TCDD, 2,3,7,8-tetrachlorodibenzo-p-dioxin]																					increase of carnitine palmitoyltransferase 1 (CPT1) [12]: more than 3 fold
